# Screening data deposited in PubChem BioAssay by several laboratories.
# KCNQ1 block: blocks the human KCNQ1 potassium channel; P51787; CHO-K1 KCNQ1, FluxOR thallium flux fluorescence; hits give high values; B-score at 10 µM; actives 1.3% (n = 310,000);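 active means compounds whose thallium flux B-score, printed positive for inhibition, exceeds three library SD while starting fluorescence stays within three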;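 further: channel opened by potassium depolarization with thallium stimulus after 20 min compound exposure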
# Target sequence (P51787 whole entry, looked up): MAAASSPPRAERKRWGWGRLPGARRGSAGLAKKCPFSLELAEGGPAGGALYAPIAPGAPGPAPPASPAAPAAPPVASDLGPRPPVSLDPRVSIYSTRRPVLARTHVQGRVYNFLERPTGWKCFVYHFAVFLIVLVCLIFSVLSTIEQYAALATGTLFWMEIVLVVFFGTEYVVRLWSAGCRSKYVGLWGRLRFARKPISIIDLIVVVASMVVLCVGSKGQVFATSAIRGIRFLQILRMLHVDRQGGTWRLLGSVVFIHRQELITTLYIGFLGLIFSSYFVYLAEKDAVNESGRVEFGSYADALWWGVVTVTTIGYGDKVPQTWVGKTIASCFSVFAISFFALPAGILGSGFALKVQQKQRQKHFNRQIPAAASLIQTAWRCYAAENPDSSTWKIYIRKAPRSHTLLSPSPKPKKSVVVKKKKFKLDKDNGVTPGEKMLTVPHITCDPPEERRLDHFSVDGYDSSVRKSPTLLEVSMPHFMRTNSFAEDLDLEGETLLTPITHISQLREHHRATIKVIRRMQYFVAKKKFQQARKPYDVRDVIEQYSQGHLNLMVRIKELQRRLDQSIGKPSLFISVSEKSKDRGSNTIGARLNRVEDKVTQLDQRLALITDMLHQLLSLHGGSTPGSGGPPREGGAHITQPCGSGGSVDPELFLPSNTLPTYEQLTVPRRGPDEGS
# hERG protect: shields human hERG channel from block by proarrhythmic agents; Q12809; CHO-hERG, FluxOR thallium flux, dofetilide IC70 present; activation (rescue from dofetilide block), less the hit threshold, % at 10 µM; actives 0.51% (n = 310,000);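 active means activation above the mean of controls blocked by dofetilide plus 5 SD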;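 further: thallium influx through hERG after potassium depolarization seen as dye fluorescence rise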
# KCNK9 block: human KCNK9 channel inhibition; HEK293 KCNK9, FluxOR thallium flux fluorescence; hits give low values; actives 1.2% (n = 310,000); B-score at 10 µM; Q9NPC2; AID 488922;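 active means ratio B-score over 3 SD below the library mean, with starting fluorescence within 5 SD of its mean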;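 further: negative B-score means less thallium flux so channel inhibition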
# KCNK3 inh: human KCNK3 channel inhibition, primary screen; CHO-KCNK3 thallium flux, FluxOR fluorescence; hits give low values; B-score at 10 µM; actives 0.84% (n = 340,000); AID 602410; O14649;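 active means B-score under library mean minus 4 SD, starting fluorescence ratio at most library mean plus 5 SD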;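 further: more negative B-score means stronger inhibition of thallium flux through KCNK3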
# Cl transport mod: modulators of human KCC2 chloride dependent transport; KCC2 cells, thallium flux FluoZin-2 fluorescence; B-score of Tl+ flux slope (higher = more flux/activation; lower = inhibition) at 10 µM; actives 2.2% (n = 190,000);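 active means thallium flux slope and its plate-corrected score both differing from the plate sample mean at a set confidence after two filtering rounds, in either direction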;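 further: slope of fluorescence scaled to starting intensity during 10 to 20 s after thallium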
# KCNQ1 pot: human KCNQ1 channel potentiation or activation. P51787. CHO-K1 KCNQ1, thallium flux FluxOR fluorescence; hits give high values. B-score at 10 µM. actives 0.35% (n = 310,000);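 active means fluorescence ratio B-score, a plate-corrected score, at least three library SD, with initial intensity B-score within 5 SD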
#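 Test system: CHO-K1 cells stably expressing KCNQ1 / Medium: assay buffer / Also added: depolarizing K+/Tl+ stimulus, K2SO4 and Tl2SO4 each 12.5 mM in 5x stock / Incubation: 90 min dye loading and 20 min compound exposure, both at room temperature / Signal: thallium influx via FluxOR fluorescence, kinetic imaging / Evaluation: B score of baseline-normalized fluorescence ratio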
# KCNK9 inh conf: human KCNK9 inhibitor confirmation. shares compounds with KCNK9 block. HEK293 KCNK9 cells, FluxOR thallium flux fluorescence. inhibition, % at 10 µM. actives 43% (n = 4,900). AID 492992;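 active means thallium signal inhibited by more than 5 SD of the compound-free buffer control wells, on both duplicate plates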;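 further: 0% = assay buffer control wells without compound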
# Kir21 sel: mouse Kir2.1 off-target activity of KCNK9 modulators. shares compounds with KCNK9 block. Kir2.1 cells, FluxOR thallium flux fluorescence. inhibition, % at 10 µM. actives 4% (n = 4,900). AID 492993;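 active means thallium signal drop more than 5 SD beyond the mean of the no-compound control wells, seen in both duplicate plates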;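 further: signal is fluorescence rise after thallium addition divided by baseline fluorescence; plate controls were assay buffer only for no effect and full block by chlorpromazine control for full effect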
# HEK293 Tl ctr: second check of KCNK9 modulator effects in non-induced HEK293 cells | shares compounds with KCNK9 block | FluxOR thallium flux | inhibition, % at 10 µM | actives 40% (n = 4,900) | AID 492997;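 active means thallium signal drop beyond 5 SD of the untreated control mean, on both duplicate plates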;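 further: plate controls were buffer only IC0 wells for no effect and SID17386958 at its maximal inhibitory level for full effect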
# * = called active by the depositor; i = inactive; . = no result given. Rows were chosen to be rich in hits. Some 4.1% of all compounds tested hit in one or more screens of this group.
SMILES,KCNQ1 block,hERG protect,KCNK9 block,KCNK3 inh,Cl transport mod,KCNQ1 pot,KCNK9 inh conf,Kir21 sel,HEK293 Tl ctr
CCc1cccc(NS(=O)(=O)c2c(C)nc3scc(C)n3c2=O)c1,i,-13,i,i,.,i,.,.,.
CN(C(=O)CCNC(=O)Cn1cnc2ccccc2c1=O)c1ccc(Br)cc1,i,-3,i,i,.,i,.,.,.
O=C1CSC(c2ccc3c(c2)OCO3)N1c1ccc(Oc2ccccc2)cc1 (stereo not drawn),i,-10,-14*,i,-0.037,i,50%*,i,i
Cc1cc(C)cc(C(=O)NC(CC(N)=O)c2ccc(NCCN3CCOCC3)c([N+](=O)[O-])c2)c1 (stereo not drawn),i,-6,i,i,.,i,.,.,.
Clc1cccc(CN2CCN(Cc3nc(CCc4ccccc4)no3)CC2)c1,i,-6,i,i,.,i,i,i,i
CS(=O)(=O)N(Cc1cccc(CN(C(C(=O)O)c2ccccc2)S(C)(=O)=O)c1)C(C(=O)O)c1ccccc1 (stereo not drawn),i,-3,i,i,.,i,.,.,.
N#CC(c1ccccc1)c1ccc(C(=O)c2ccc(F)cc2)cc1 (stereo not drawn),i,-7,-9.8*,i,-1.9,i,54%*,i,36%*
CCOC(=O)CCc1c(C)c2ccc3c(c2oc1=O)CN(CCCO)CO3,i,-2,i,i,.,i,.,.,.
C=CCOc1ccc(/C=C2\SC(=S)N(NS(=O)(=O)c3ccc(C)cc3)C2=O)cc1,i,-4,i,i,.,24*,i,i,i
Cc1nc(-c2coc3c(CN(C)C)c(O)ccc3c2=O)cs1,i,-10,-8.2*,i,.,i,i,i,i
N#C/C(=C/c1ccc(OCc2ccc(C(=O)O)cc2)c(Br)c1)c1cccc(F)c1,i,-11,i,i,-1.7,i,i,i,i
O=C(O)Cc1ccc(NC(=O)c2ccc(NC(=O)C3CC3)cc2)cc1,i,-7,i,i,.,i,.,.,.
O=C(Nc1cnn(Cc2ccc(F)cc2)c1)c1cnn2c(C(F)F)cc(-c3ccccc3)nc12,i,-10,-13*,i,0.041,i,50%*,i,36%*
COc1ccc(CC(=O)Nc2ccc(C)c(S(=O)(=O)N3CCCCCC3)c2)cc1,.,.,.,i,.,.,.,.,.
Cc1ccc(C(=O)O)cc1NC(=O)C1CCN(S(=O)(=O)c2ccc3c(c2)OCCO3)CC1,.,.,.,i,.,.,.,.,.
COc1ccc(CC(=O)NNC(=O)CSc2nc(C)c(C)c(=O)[nH]2)cc1,i,-5,i,i,0.22,i,.,.,.
COc1cc(/C=C2\C(=O)N(c3ccc(NC(C)=O)cc3)N=C2c2ccccc2)ccc1O,i,-17,i,i,-1.9,i,.,.,.
COc1ccc(C(C)(C)C)cc1NC(=O)COC(=O)c1nc2nccc(C)n2n1,.,.,.,i,.,.,.,.,.
Cc1ccccc1NC(=O)Cn1c(O)c(N=NC(=O)c2ccccc2O)c2ccccc21,i,-6,i,i,0.57,i,.,.,.
CC(C)C[C@H](NC(=O)c1nc[nH]c1C(=O)NCc1ccc(CNC(=O)OC(C)(C)C)cc1)C(=O)OC(C)(C)C,i,-7,-8.8*,i,.,i,32%*,i,29%*
Clc1cccc(CSc2nnc(-c3ccccn3)n2Cc2ccco2)c1,i,-19,i,i,.,i,.,.,.
CC1CCN(CC(=O)N2CCCc3c2c(=O)oc2ccc(OCc4ccccc4)cc32)CC1,i,-9,i,i,.,i,.,.,.
Cc1ccc(Cn2ccc(NC(=O)c3cc(CC(C)C)on3)n2)cc1,i,-11,i,i,-1.1,i,i,i,i
CC(=O)C(/C=N/c1ncc(C(F)(F)F)cc1Cl)=C(\C)O,i,-9,i,i,0.13,i,.,.,.
Cc1ccc(NC2CCCN(C(=O)c3cn(C)c4ccccc34)C2)cc1C (stereo not drawn),i,-12,i,i,.,i,i,i,i
SMILES,KCNQ1 block,hERG protect,KCNK9 block,KCNK3 inh,Cl transport mod,KCNQ1 pot,KCNK9 inh conf,Kir21 sel,HEK293 Tl ctr
O=C(O)CCn1c(CO)nc2ccccc21,i,-8,i,i,0.15,i,.,.,.
CCOc1ccc(NC(=O)c2ccccc2O)cc1,i,-8,i,i,-1.3,i,.,.,.
Cc1[nH]n(-c2ccccc2)c(=O)c1N=Nc1ccc2c(c1)OCO2,i,-11,i,i,-0.53,i,.,.,.
CCOC(=O)c1c(NC(=O)CSc2nnc(Cc3ccccc3)o2)sc(C)c1C,i,-6,i,i,-3.4,i,i,i,i
COc1ccccc1N1CCN(CCN2C(=O)CC(=C3c4ccccc4-c4ccccc43)C2=O)CC1,i,-12,i,.,-0.47,i,i,i,i
O=C(NCCN1CCCCC1)c1cc2ccccc2[nH]1,i,-6,i,i,-0.026,i,.,.,.
O=C(NCC1CCCO1)C1CC1(c1ccccc1)c1ccccc1 (stereo not drawn),i,-5,i,i,0.91,i,.,.,.
Cc1nn(-c2ccccc2)c(N)c1N=Nc1ccccc1,i,-12,-11*,i,-0.77,i,29%*,i,28%*
C=CCOc1ccc(/C=C/C(=O)OCC(=O)NNC(=O)c2ccccc2F)cc1,.,.,.,i,.,.,.,.,.
CCOC(=O)C(=O)Nc1ccc(F)cc1,i,-4,i,i,.,i,.,.,.
COc1ccc(NC(=O)CCS(=O)(=O)c2ccccc2Cl)cc1S(=O)(=O)Nc1ccc(Cl)cc1,i,-8,i,i,-0.71,i,.,.,.
CCOC(=O)c1ccccc1N/C=C/C(=O)c1cccs1,i,-4,-9.8*,i,-1.4,i,50%*,i,39%*
